What was measured:
Format in all cases: functional
SK-MEL-2 = experiment: Anticancer activity against human SK-MEL-2 cells
Method in brief: (§1)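 NCI 60-human-tumour-cell-line panel. Selected analogues were first run at one dose, then some were carried into multi-dose testing. GI50 (50% growth inhibition), TGI (total growth inhibition) and LC50 (50% cell kill) were read as values interpolated where the dose–response curves cross these levels.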

MCF7 = experiment: Anticancer activity against human MCF7 cells; method in brief: as §1
UACC-257 = experiment: Anticancer activity against human UACC257 cells
[1] = Cytotoxicity against human Hs 578T cells assessed as cellular growth at 10 uM
Method in brief: (§2)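 Single-dose screen run by the NCI across its 60-human-tumour-cell-line panel; growth recorded for each cell line.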

UACC-62 = experiment: Anticancer activity against human UACC62 cells
RXF 393 = experiment: Anticancer activity against human RXF393 cells; method in brief: as §1
TK-10 = experiment: Anticancer activity against human TK10 cells
HCT-15 [2] = experiment: Anticancer activity against human HCT15 cells; method in brief: as §1
LOX IMVI [3] = experiment: Anticancer activity against human LOXIMVI cells; method in brief: as §1
RPMI-8226 = experiment: Anticancer activity against human RPMI8226 cells; method in brief: as §1
HCC 2998 [4] = experiment: Cytotoxicity against human HCC2998 cells assessed as cellular growth at 10 uM; method in brief: as §2
OVCAR-3 = experiment: Cytotoxicity against human OVCAR3 cells assessed as cellular growth at 10 uM; method in brief: as §2
UO-31 = experiment: Anticancer activity against human UO31 cells
OVCAR-4 = experiment: Anticancer activity against human OVCAR4 cells; method in brief: as §1
SK-OV-3 = experiment: Cytotoxicity against human SKOV3 cells assessed as cellular growth at 10 uM
SK-MEL-5 [5] = experiment: Cytotoxicity against human SK-MEL-5 cells assessed as cellular growth at 10 uM
NCI-H460 = experiment: Cytotoxicity against human NCI-H460 cells assessed as cellular growth at 10 uM; method in brief: as §2
OVCAR-5 = experiment: Cytotoxicity against human OVCAR5 cells assessed as cellular growth at 10 uM; method in brief: as §2
COLO 205 = experiment: Anticancer activity against human COLO205 cells; method in brief: as §1
M14 = experiment: Anticancer activity against human M14 cells; method in brief: as §1
LOX IMVI [6] = experiment: Cytotoxicity against human LOXIMVI cells assessed as cellular growth at 10 uM; method in brief: as §2
NCI-H322M [7] = experiment: Cytotoxicity against human NCI-H322M cells assessed as cellular growth at 10 uM; method in brief: as §2
T47D [8] = experiment: Cytotoxicity against human T47D cells assessed as cellular growth at 10 uM
A498 = experiment: Anticancer activity against human A498 cells; method in brief: as §1
SF-295 = experiment: Anticancer activity against human SF295 cells; method in brief: as §1
ACHN = experiment: Cytotoxicity against human ACHN cells assessed as cellular growth at 10 uM; method in brief: as §2
OVCAR-8 = experiment: Anticancer activity against human OVCAR8 cells; method in brief: as §1
HT-29 = experiment: Anticancer activity against human HT-29 cells; method in brief: as §1
HCC 2998 [9] = experiment: Anticancer activity against human HCC2998 cells; method in brief: as §1
NCI-H322M [10] = experiment: Anticancer activity against human NCI-H322M cells; method in brief: as §1
NCI/ADR-RES = experiment: Anticancer activity against human NCI/ADR-RES cells; method in brief: as §1
MDA-MB-231 = experiment: Anticancer activity against human MDA-MB-231 cells; method in brief: as §1
T47D [11] = experiment: Anticancer activity against human T47D cells
BT-549 = experiment: Anticancer activity against human BT549 cells; method in brief: as §1
HCT-15 [12] = experiment: Cytotoxicity against human HCT15 cells assessed as cellular growth at 10 uM; method in brief: as §2
[13] = Anticancer activity against human Hs 578T cells; method in brief: as §1
HOP-92 = experiment: Cytotoxicity against human HOP92 cells assessed as cellular growth at 10 uM; method in brief: as §2
DU-145 = experiment: Anticancer activity against human DU145 cells; method in brief: as §1
SK-MEL-28 = experiment: Cytotoxicity against human SK-MEL-28 cells assessed as cellular growth at 10 uM; method in brief: as §2
HCT-116 [14] = experiment: Anticancer activity against human HCT116 cells; method in brief: as §1
KM12 = experiment: Cytotoxicity against human KM12 cells assessed as cellular growth at 10 uM; method in brief: as §2
MDA-MB-435 [15] = experiment: Anticancer activity against human MDA-MB-435 cells; method in brief: as §1
SR [16] = experiment: Cytotoxicity against human SR cells assessed as cellular growth at 10 uM
HCT-116 [17] = experiment: Cytotoxicity against human HCT116 cells assessed as cellular growth at 10 uM; method in brief: as §2
SNB-19 = experiment: Cytotoxicity against human SNB19 cells assessed as cellular growth at 10 uM
CAKI-1 = experiment: Anticancer activity against human Caki1 cells; method in brief: as §1
MDA-MB-435 [18] = experiment: Cytotoxicity against human MDA-MB-435 cells assessed as cellular growth at 10 uM; method in brief: as §2
SK-MEL-5 [19] = experiment: Anticancer activity against human SK-MEL-5 cells; method in brief: as §1
MDA-MB-468 = experiment: Anticancer activity against human MDA-MB-468 cells; method in brief: as §1
SR [20] = experiment: Anticancer activity against human SR cells; method in brief: as §1
[21] = read-out: LC50 (the source's name)

Cc1ccc(C(=O)Nc2c(NC(=O)CN3CCN(C)CC3)ccc3c2C(=O)c2ccccc2C3=O)cc1
GI50 (SK-MEL-2): > 100 µM
TGI (SK-MEL-2): > 100 µM
CC50 (SK-MEL-2; [21]): > 100 µM
GI50 (MCF7): 3.13 µM
TGI (MCF7): > 100 µM
CC50 (MCF7; [21]): > 100 µM
GI50 (UACC-257): 2.23 µM
TGI (UACC-257): 5.81 µM
CC50 (UACC-257; [21]): > 100 µM
Activity [1]: 87.29%
GI50 (UACC-62): 2.52 µM
CC50 (UACC-62; [21]): > 100 µM
TGI (RXF 393): > 100 µM
CC50 (RXF 393; [21]): > 100 µM
GI50 (TK-10): > 100 µM
TGI (TK-10): > 100 µM
CC50 (TK-10; [21]): > 100 µM
GI50 (HCT-15 [2]): 3.36 µM
LC50 (HCT-15 [2]): > 100 µM
TGI (HCT-15 [2]): > 100 µM
TGI (LOX IMVI [3]): > 100 µM
CC50 (LOX IMVI [3]; [21]): > 100 µM
GI50 (RPMI-8226): 3.25 µM
LC50 (50% cell kill) (RPMI-8226): > 100 µM
TGI (RPMI-8226): > 100 µM
Activity (HCC 2998 [4]): 28.97%
Activity (OVCAR-3): -6.15%
TGI (UO-31): > 100 µM
CC50 (UO-31; [21]): > 100 µM
TGI (OVCAR-4): > 100 µM
CC50 (OVCAR-4; [21]): > 100 µM
Activity (SK-OV-3): 108.91%
Activity (SK-MEL-5 [5]): 41.3%
Activity (NCI-H460): 37.47%
Activity (OVCAR-5): 106.66%
GI50 (COLO 205): 2.22 µM
LC50 (COLO 205): > 100 µM
TGI (COLO 205): 4.08 µM
GI50 (M14): 2.22 µM
TGI (M14): 4.65 µM
Activity (LOX IMVI [6]): 1.24%
Activity (NCI-H322M [7]): 72.6%
Activity (T47D [8]): 52.62%
GI50 (A498): > 100 µM
TGI (A498): > 100 µM
CC50 (A498; [21]): > 100 µM
GI50 (SF-295): > 100 µM
TGI (SF-295): > 100 µM
CC50 (SF-295; [21]): > 100 µM
Activity (ACHN): 49.87%
GI50 (OVCAR-8): > 100 µM
TGI (OVCAR-8): > 100 µM
CC50 (OVCAR-8; [21]): > 100 µM
GI50 (HT-29): 3.09 µM
TGI (HT-29): > 100 µM
CC50 (HT-29; [21]): > 100 µM
GI50 (HCC 2998 [9]): 3 µM
TGI (HCC 2998 [9]): > 100 µM
CC50 (HCC 2998 [9]; [21]): > 100 µM
GI50 (NCI-H322M [10]): > 100 µM
LC50 (50% cell kill) (NCI-H322M [10]): > 100 µM
TGI (NCI-H322M [10]): > 100 µM
TGI (NCI/ADR-RES): > 100 µM
CC50 (NCI/ADR-RES; [21]): > 100 µM
GI50 (MDA-MB-231): 3.3 µM
TGI (MDA-MB-231): > 100 µM
CC50 (MDA-MB-231; [21]): > 100 µM
GI50 (T47D [11]): 2.62 µM
CC50 (T47D [11]; [21]): > 100 µM
GI50 (BT-549): > 100 µM
TGI (BT-549): > 100 µM
CC50 (BT-549; [21]): > 100 µM
Activity (HCT-15 [12]): 27.47%
GI50 [13]: > 100 µM
TGI [13]: > 100 µM
CC50 [13, 21]: > 100 µM
Activity (HOP-92): 90.68%
GI50 (DU-145): > 100 µM
TGI (DU-145): > 100 µM
CC50 (DU-145; [21]): > 100 µM
Activity (SK-MEL-28): -57.56%
GI50 (HCT-116 [14]): 3.08 µM
TGI (HCT-116 [14]): > 100 µM
CC50 (HCT-116 [14]; [21]): > 100 µM
Activity (KM12): 44.05%
GI50 (MDA-MB-435 [15]): 3.13 µM
TGI (MDA-MB-435 [15]): > 100 µM
CC50 (MDA-MB-435 [15]; [21]): > 100 µM
Activity (SR [16]): -43.7%
Activity (HCT-116 [17]): 8.37%
Activity (SNB-19): 68.75%
TGI (CAKI-1): > 100 µM
CC50 (CAKI-1; [21]): > 100 µM
Activity (MDA-MB-435 [18]): 11.15%
GI50 (SK-MEL-5 [19]): 1.94 µM
CC50 (SK-MEL-5 [19]; [21]): > 100 µM
GI50 (MDA-MB-468): 2.58 µM
TGI (MDA-MB-468): > 100 µM
CC50 (MDA-MB-468; [21]): > 100 µM
LC50 (SR [20]): > 100 µM
TGI (SR [20]): 4.65 µM

From ChEMBL document CHEMBL1926565, “Synthesis, antiproliferative activities and telomerase inhibition evaluation of novel asymmetrical 1,2-disubstituted amidoanthraquinone derivatives” (Eur J Med Chem, 2012)
